One assay addresses T1, Adenosine receptor A1 (Rattus norvegicus, UniProt P25099).
T1 sequence (P25099 whole entry): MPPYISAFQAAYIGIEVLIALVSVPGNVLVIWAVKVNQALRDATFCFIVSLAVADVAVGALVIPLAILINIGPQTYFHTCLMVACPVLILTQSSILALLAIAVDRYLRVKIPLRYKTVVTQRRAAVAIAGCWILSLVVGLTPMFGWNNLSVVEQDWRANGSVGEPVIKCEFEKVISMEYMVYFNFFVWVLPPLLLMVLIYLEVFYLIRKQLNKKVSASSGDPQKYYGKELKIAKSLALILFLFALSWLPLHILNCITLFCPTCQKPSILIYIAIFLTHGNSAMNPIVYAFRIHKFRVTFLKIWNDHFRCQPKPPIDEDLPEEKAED
The experiment in a line: Displacement of specific [3H]PIA binding from adenosine A1 receptor in rat brain membranes. In kind it is cell membranes. In outline:
(§1)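 Rat cortical membranes were pretreated with adenosine deaminase (3 units/mL) for 30 min at 30 °C during preparation. The enzyme was also present during incubation with [3H]-(R)-PIA. Ki values were derived from displacement of specific binding.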

Another assay deals with T2, Adenosine receptor A3 (Homo sapiens, UniProt P0DMS8).
T2 sequence (P0DMS8 whole entry): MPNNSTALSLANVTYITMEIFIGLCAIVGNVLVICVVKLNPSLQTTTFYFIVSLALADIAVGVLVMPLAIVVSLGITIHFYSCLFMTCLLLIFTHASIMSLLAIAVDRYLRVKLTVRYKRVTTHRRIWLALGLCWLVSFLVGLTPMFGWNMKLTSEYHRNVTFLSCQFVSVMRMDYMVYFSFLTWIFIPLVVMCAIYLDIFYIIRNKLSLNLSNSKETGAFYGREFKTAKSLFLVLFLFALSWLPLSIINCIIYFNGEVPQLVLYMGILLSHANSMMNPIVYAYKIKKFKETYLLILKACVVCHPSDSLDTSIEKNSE
The experiment in a line: Displacement of [125I]AB-MECA binding to human Adenosine A3 receptor expressed in HEK293 cells. In kind it is cell-based. In outline:
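Membranes came from HEK-293 cells stably expressing human A3. Compounds came from DMSO stock, ≤1% final. Duplicates ran 1 h at 37 or 25 °C, then filtration and γ-counting. Nonspecific binding was set with 100 μM (R)-PIA.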
For orientation: Displacement assays read how much labelled ligand stays bound in the presence of the test substance.

The target in a further assay is Adenosine receptor A2a (Rattus norvegicus, UniProt P30543). Nature of the assay: Affinity at Adenosine A2A receptor in rat striatal membranes by [3H]- CGS 21680 displacement. Type of assay: cell membranes, Striatum, Membrane. The essentials: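 Rat striatal membranes were prepared with adenosine deaminase (3 units/mL), including a 30 min step at 30 °C.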
The target in assay [1] is T3, Adenosine receptor A1 (Rattus norvegicus) (UniProt P25099).
T3 sequence (whole entry): T1 sequence (P25099 whole entry)
The experiment in a line: Displacement of [3H]PIA from Adenosine A1 receptor in rat brain membranes. Type of assay: cell membranes. In outline: as §1

Assay [2] has as its target T4, Adenosine receptor A3 (Homo sapiens) (UniProt P0DMS8).
T4 sequence (whole entry): T2 sequence (P0DMS8 whole entry)
The experiment in a line: Displacement of specific [125I]AB-MECA binding from human Adenosine A3 receptor expressed in HEK293 cells. Type of assay: cell-based. On the set-up: concentration or dose not given beside the values. The essentials: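 Membranes came from HEK-293 cells stably expressing human A3. Binding used Mg2+-free 50 mM Tris with 1 mM EDTA, pH 8.0, and 0.3 nM final [125I]AB-MECA. Compounds came from DMSO stock, ≤1% final. Duplicates ran 1 h at 37 or 25 °C, then filtration and γ-counting. Nonspecific binding was set with 100 μM (R)-PIA.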

Assay [3] addresses Adenosine receptor A2a (Rattus norvegicus) (UniProt P30543). The experiment in a line: Displacement of [3H]-CGS- 21680 from Adenosine A2A receptor in rat striatal membranes at 10e-4 M. Type of assay: cell membranes. The following applies: Membrane. In outline: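 Rat striatal membranes were prepared with adenosine deaminase (3 units/mL), including a 30 min step at 30 °C. The enzyme was kept during the [3H]CGS 21680 incubation.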

The structures appear in SMILES notation. Where only a bound is given, the exact number is not on record here.

A word on the Ki: it is the dissociation constant of the complex between target and ligand, obtained from inhibition or displacement.

Chain of Adenosine receptor A2a (Rattus norvegicus) (P30543 whole entry): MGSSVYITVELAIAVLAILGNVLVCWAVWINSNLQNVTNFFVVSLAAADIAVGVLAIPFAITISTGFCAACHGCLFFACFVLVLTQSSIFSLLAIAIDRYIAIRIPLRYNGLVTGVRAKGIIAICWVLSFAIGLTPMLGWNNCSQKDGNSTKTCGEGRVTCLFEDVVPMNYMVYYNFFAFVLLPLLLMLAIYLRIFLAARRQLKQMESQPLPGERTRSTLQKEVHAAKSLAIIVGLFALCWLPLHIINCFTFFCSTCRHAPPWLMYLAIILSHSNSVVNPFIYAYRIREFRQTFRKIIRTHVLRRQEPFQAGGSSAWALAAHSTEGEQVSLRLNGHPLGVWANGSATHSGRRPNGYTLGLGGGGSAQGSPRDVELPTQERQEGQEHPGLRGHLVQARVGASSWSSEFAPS
Chain of Adenosine receptor A2a (P30543 whole entry): as above

For `COc1cc(O)c2c(c1)OC(c1ccc(O)cc1)CC2=O` (stereo not given), the Ki came out at 8.18 µM on Adenosine receptor A1, 3.4 µM on Adenosine receptor A3 and 35.6 µM on Adenosine receptor A2a.
As for `COc1cc(OC)c2c(=O)c(OC)c(-c3cc(OC)c(OC)c(OC)c3)oc2c1`, the Displacement in assay [1] was < 10%.
Consider `O=c1cc(-c2ccccc2)oc2c1ccc1ccccc12`, for which the Displacement in assay [2] came out at 71%.
Still for that read-out and setting: for `COc1ccc(-c2cc(=O)c3ccc(O)cc3o2)cc1OC` the value was 32%; for `O=c1cc(-c2ccccc2)oc2cccc(O)c12`, 47%.
Still for that read-out and setting: then `O=c1cc(-c2ccccc2)oc2cc(O)ccc12`, with 41%.
On to `O=c1cc(-c2ccccc2)oc2ccc3ccccc3c12`, for which the figures for the Displacement in assay [2] and in assay [3] were 12% and < 10%, respectively.
On to `COc1cc2c3c(c1)c1cc4c(cc1c(=O)n3CC2)OCO4`, for which the Displacement in assay [2] and in assay [3] was < 10% each time.
Consider `COC1C=CC23c4cc5c(cc4C[N+](C)(CC2OC(C)=O)C3C1)OCO5` (stereo not given), for which the Displacement in assay [2] and in assay [3] was < 10% each time.
Regarding `O=C1c2c(O)cc(O)cc2OC(c2ccc(O)c(O)c2)C1O` (racemic), the Displacement in assay [1] is < 10%.
Take `COc1cc2c(c(O)c1OC)c(=O)c1ccccc1n2C`: the Displacement in assay [2] was found to be 63%.
On to `O=C1c2cc(O)c(O)cc2C2c3ccc(O)c(O)c3OCC12O` (stereo not given), for which the Displacement is < 10% in assay [2] and 28% in assay [3].
With `COc1c(O)cc2oc(-c3ccc(O)cc3)cc(=O)c2c1O`, the Displacement in assay [2] turned out to be 63%.
`COc1ccc2c(=O)c(O)c(-c3ccc(O)c(O)c3)oc2c1` returned a Ki on Adenosine receptor A3 of 1.38 µM.
`O=C1c2ccccc2-c2cc3c(cc21)OCO3` displayed a Displacement in assay [2] of 52%.
As for `COc1ccc(-c2cc(=O)c3c(O)cc(OC)cc3o2)cc1`, the Displacement in assay [2] is 69%; in assay [1], < 10%; in assay [3] it was < 10%.
As to `Cc1ccc(-c2cc(=O)c3c(C)c(C)c(C)cc3o2)cc1`, the results for the Ki on Adenosine receptor A1 and at Adenosine receptor A3 were 1.29 µM and 4.48 µM, respectively.
Consider `O=c1cc(-c2ccc(O)cc2)oc2cc(O)cc(O)c12`, for which the Displacement in assay [2] worked out at 63%.
On the same count and under the same terms, for `COc1cc2c3c(oc(=O)c2cc1OC)CCCC3=O` the value was < 10%; for `O=c1c(-c2ccc(O)cc2)coc2cc(O)cc(O)c12`, 20%.
In assay [2], `CCn1c2c(c3cc4c(cc3c1=O)OCO4)C(=O)CCC2` had a Displacement of 19%.
